Molecules are shown by their SMILES.

One may read the EC50 as the concentration giving half of the maximal effect. By CC50 is commonly meant the concentration giving 50% cytotoxicity.

One series relates to Hepatitis C virus. The series can be described thus: Antiviral activity against HCV in human HuH7 cells assessed as inhibition of RNA replication after 4 days by FRET-based assay. In kind it is functional, organism-based, Hepacivirus hominis. Conditions: Huh-7, 96 h. In outline:
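Huh-7 cells carrying an HCV replicon were seeded at 5 × 10³/well in complete DMEM with 500 µg/mL G418 and held 24 h at 37 °C, 5% CO₂. The medium was then refreshed and compounds were added at 0.1–100 µM (seven levels) from DMSO stock. After 4 days at 37 °C, cells were lysed. NS3 protease FRET signal was read at 340 ex/490 em. IFN-α2b (10000 units/well) served as positive control.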

Series [1] is described as follows: Cytotoxicity against human HuH7 cells assessed as reduction in cell proliferation. In kind it is cell-based, Huh-7.

For `O=c1cc(CNCc2ccc(I)cc2)oc2ccc(O)c(O)c12`, the half-maximal effective concentration (EC50) in the series with Hepatitis C virus is 4.1 µM. Besides, the cytotoxic concentration (CC50) in series [1] stood at 41.7 µM.

`O=c1cc(CNCc2cccc(I)c2)oc2ccc(O)c(O)c12`: the EC50 in the series on Hepatitis C virus was 7.3 µM. The cytotoxic concentration (CC50) in series [1] is more than 100 µM.

Turning to `O=c1cc(CNCc2cccc(Br)c2)oc2ccc(O)c(O)c12`, the EC50 in the series with Hepatitis C virus was 3.6 µM. The half-maximal cytotoxic concentration (CC50) in series [1] is more than 100 µM.

Consider `O=c1cc(CNCc2ccccc2)oc2ccc(O)c(O)c12`, for which the EC50 with Hepatitis C virus is more than 100 µM. Besides, in series [1], the half-maximal cytotoxic concentration (CC50) is more than 100 µM.

Take `Cc1cccc(CNCc2cc(=O)c3c(O)c(O)ccc3o2)c1`: in the series with Hepatitis C virus, the EC50 was determined as 2 µM. Moreover, the CC50 in series [1] was more than 100 µM.

As to `O=c1cc(CNCc2ccccc2O)oc2ccc(O)c(O)c12`, in the series on Hepatitis C virus, the EC50 was more than 100 µM. In addition, the CC50 in series [1] is more than 100 µM.

With `O=c1cc(CNCc2ccccc2[N+](=O)[O-])oc2ccc(O)c(O)c12`, in the series on Hepatitis C virus, the half-maximal effective concentration (EC50) was more than 100 µM. Also, the CC50 in series [1] is 41.3 µM.

With `O=c1cc(CNCc2ccc(O)cc2)oc2ccc(O)c(O)c12`, the EC50 in the series on Hepatitis C virus is more than 100 µM. The CC50 in series [1] was determined as 62.7 µM.

For the molecule `O=c1cc(CNCc2cccc([N+](=O)[O-])c2)oc2ccc(O)c(O)c12`, the half-maximal effective concentration (EC50) in the series on Hepatitis C virus was more than 100 µM. Besides, the CC50 in series [1] was more than 100 µM.

Regarding `Cc1ccccc1CNCc1cc(=O)c2c(O)c(O)ccc2o1`, in the series with Hepatitis C virus, the half-maximal effective concentration (EC50) was 1.2 µM. For the same molecule, the CC50 in series [1] is 52.2 µM.

For the molecule `O=c1cc(CNCc2ccccc2I)oc2ccc(O)c(O)c12`, the EC50 in the series with Hepatitis C virus amounted to 6.3 µM. Further, the CC50 in series [1] came to 87.3 µM.

`O=c1cc(CNCc2ccccc2Br)oc2ccc(O)c(O)c12`: in the series on Hepatitis C virus, the concentration for a half-maximal effect (EC50) was more than 100 µM. Besides, the CC50 in series [1] was more than 100 µM.

For `Cc1ccc(CNCc2cc(=O)c3c(O)c(O)ccc3o2)cc1`, in the series with Hepatitis C virus, the EC50 worked out at 5.7 µM. The 50% cytotoxic concentration (CC50) in series [1] is more than 100 µM.

With `O=c1cc(CNCc2ccc(F)cc2)oc2ccc(O)c(O)c12`, the concentration for a half-maximal effect (EC50) in the series on Hepatitis C virus was more than 100 µM. In addition, the CC50 in series [1] was more than 100 µM.

Turning to `O=c1cc(CNCc2ccccc2Cl)oc2ccc(O)c(O)c12`, in the series with Hepatitis C virus, the EC50 is more than 100 µM. The 50% cytotoxic concentration (CC50) in series [1] was more than 100 µM.

As for `O=c1cc(CNCc2ccc(Cl)cc2)oc2ccc(O)c(O)c12`, the concentration giving a half-maximal response (EC50) in the series with Hepatitis C virus was more than 100 µM. Besides, the CC50 in series [1] was more than 100 µM.

Regarding `O=c1cc(CNCc2cccc(F)c2)oc2ccc(O)c(O)c12`, in the series on Hepatitis C virus, the EC50 is more than 100 µM. In series [1], the CC50 was more than 100 µM.

As to `O=c1cc(CNCc2ccc(Br)cc2)oc2ccc(O)c(O)c12`, in the series with Hepatitis C virus, the half-maximal effective concentration (EC50) is more than 100 µM. The cytotoxic concentration (CC50) in series [1] is more than 100 µM.

Consider `O=c1cc(CNCc2ccc([N+](=O)[O-])cc2)oc2ccc(O)c(O)c12`, for which the EC50 with Hepatitis C virus was more than 100 µM. Also, in series [1], the CC50 was found to be 73.3 µM.

On to `O=c1cc(CNCc2cccc(O)c2)oc2ccc(O)c(O)c12`, for which the EC50 in the series on Hepatitis C virus was more than 100 µM. For the same molecule, in series [1], the CC50 was more than 100 µM.

Turning to `O=c1cc(CNCc2cccc(Cl)c2)oc2ccc(O)c(O)c12`, the half-maximal effective concentration (EC50) in the series with Hepatitis C virus was determined as 14 µM. The cytotoxic concentration (CC50) in series [1] is more than 100 µM.

Values taken from ChEMBL document CHEMBL1777805, “2-Arylmethylaminomethyl-5,6-dihydroxychromone derivatives with selective anti-HCV activity” (Bioorg Med Chem Lett, 2011).
